# Source: ChEMBL document CHEMBL4033667, “Design, synthesis, and identification of a novel napthalamide-isoselenocyanate compound NISC-6 as a dual Topoisomerase-IIα and Akt pathway inhibitor, and evaluation of its anti-melanoma activity” (Eur J Med Chem, 2017)
# The source made the active and inactive calls. The calls are words filed in the database; no cut-off is given here.
# Key:
# [1] = tested on: CHL-1; experiment: Antiproliferative activity against human CHL-1 cells harboring wild type BRAF after 72 hrs by MTT assay; assay type: functional, cell-based; settings: CHL-1, 72 h
# Summary of the method: (§1)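 MTT viability in melanoma lines grown in DMEM with 10% FBS and pen/strep at 37 °C, 5% CO2. 3000 cells/well, settled overnight, then exposed to compound (0 to 50 µM) in triplicate for 24, 48 or 72 h. MTT (5.0 mg/mL solution) added 3 h before termination. IC50 from non-linear regression (variable slope), mean ± SD.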
# [2] = Antiproliferative activity against human A375M cells harboring BRAF V600E mutant after 24 hrs by MTT assay; assay type: functional, cell-based; summary of the method: as §1
# [3] = Antiproliferative activity against human A375M cells harboring BRAF V600E mutant after 48 hrs by MTT assay; assay type: functional, cell-based; summary of the method: as §1
# [4] = tested on: CHL-1; experiment: Antiproliferative activity against human CHL-1 cells harboring wild type BRAF after 24 hrs by MTT assay; assay type: functional, cell-based; settings: CHL-1, 24 h; summary of the method: as §1
# [5] = tested on: CHL-1; experiment: Antiproliferative activity against human CHL-1 cells harboring wild type BRAF after 48 hrs by MTT assay; assay type: functional, cell-based; settings: CHL-1, 48 h; summary of the method: as §1
# [6] = tested on: UACC-903; experiment: Antiproliferative activity against human UACC-903 cells harboring BRAF V600E mutant after 48 hrs by MTT assay; assay type: functional, cell-based; settings: UACC-903, 48 h; summary of the method: as §1
# [7] = tested on: UACC-903; experiment: Antiproliferative activity against human UACC-903 cells harboring BRAF V600E mutant after 72 hrs by MTT assay; assay type: functional, cell-based; settings: UACC-903, 72 h; summary of the method: as §1
# [8] = Antiproliferative activity against human 1205 Lu cells harboring BRAF V600E mutant after 24 hrs by MTT assay; assay type: functional, cell-based; summary of the method: as §1
# [9] = Antiproliferative activity against human A375M cells harboring BRAF V600E mutant after 72 hrs by MTT assay; assay type: functional, cell-based; summary of the method: as §1
# [10] = Antiproliferative activity against human 1205 Lu cells harboring BRAF V600E mutant after 48 hrs by MTT assay; assay type: functional, cell-based; summary of the method: as §1
# [11] = tested on: UACC-903; experiment: Antiproliferative activity against human UACC-903 cells harboring BRAF V600E mutant after 24 hrs by MTT assay; assay type: functional, cell-based; settings: UACC-903, 24 h; summary of the method: as §1
# [12] = Antiproliferative activity against human 1205 Lu cells harboring BRAF V600E mutant after 72 hrs by MTT assay; assay type: functional, cell-based; summary of the method: as §1
# [13] = tested on: UACC-903; experiment: Induction of apoptosis in human UACC-903 cells assessed as viable cells at 5 uM after 24 hrs by Annexin-V/7-AAD staining-based fluorescence assay (reference value: 83.90%); assay type: functional; settings: UACC-903, 24 h, read-out: Activity
# [14] = tested on: UACC-903; experiment: Induction of apoptosis in human UACC-903 cells assessed as increase in caspase 3/7 activity by measuring necrotic cells at 5 uM after 24 hrs by 7-AAD staining-based fluorescence assay (reference value: 0.34%); assay type: functional
# Summary of the method: (§2)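 Muse caspase-3/7 kit on UACC903 cells after 24 h at given doses or DMSO. Cell-permeant NucView DEVD-linked DNA dye fluoresces after cleavage by active caspase 3/7. 7-AAD marks cells with compromised membranes. Gates: live, early apoptotic (caspase+/7-AAD−), late apoptotic (both +), necrotic (7-AAD+ only).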
# [15] = biological target: Mitogen-activated protein kinase; ERK1/ERK2 (Homo sapiens) (UniProt P27361+P28482); experiment: Inhibition of Erk1/2 phosphorylation in human UACC-903 cells at 2.5 to 5 uM after 24 hrs by Western blot analysis; assay type: cell-based
# [16] = tested on: UACC-903; experiment: Induction of apoptosis in human UACC-903 cells assessed as increase in caspase 3/7 activity by measuring late apoptotic cells at 10 uM after 24 hrs by 7-AAD staining-based fluorescence assay (reference value: 6.08%); assay type: functional; summary of the method: as §2
# [17] = organism: Homo sapiens; experiment: Inhibition of DNA topoisomerase 2 in human UACC-903 cells assessed as increase in H2AX phosphorylation at 5 uM after 6 hrs by DAPI staining-based immunocytochemistry analysis; assay type: cell-based
# Summary of the method: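 UACC903 cells (1.6 × 10^5) on coverslips overnight, then 5 µM or DMSO for 6 h. Fixed in 4% formaldehyde and blocked 1 h (0.3% Triton X-100, 5% donkey serum). Anti-p-H2A.X 1:500 overnight at 4 °C, then Alexa Fluor 488 secondary 1:500 with phalloidin for 1 h. DAPI mounting, imaged at 60X.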
# [18] = tested on: UACC-903; experiment: Induction of apoptosis in human UACC-903 cells assessed as late apoptotic cells at 10 uM after 24 hrs by Annexin-V/7-AAD staining-based fluorescence assay (reference value: 2.78%); assay type: functional
# [19] = tested on: UACC-903; experiment: Induction of apoptosis in human UACC-903 cells assessed as increase in caspase 3/7 activity by measuring early apoptotic cells at 5 uM after 24 hrs by 7-AAD staining-based fluorescence assay (reference value: 16.08%); assay type: functional; summary of the method: as §2
# [20] = biological target: RAC-alpha serine/threonine-protein kinase (Homo sapiens) (UniProt P31749); experiment: Inhibition of Akt-phosphorylation in human UACC-903 cells after 24 hrs by Western blot analysis; assay type: cell-based
# Summary of the method: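 UACC903 cells treated with increasing doses for 24 h, then lysed in RIPA with protease and phosphatase inhibitors and spun 15,000 rpm for 10 min. Lysates resolved on 4-12% gel, moved to PVDF and probed for phospho-Akt and pan-Akt. β-actin served as loading control; detection by ECL.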
# [21] = tested on: UACC-903; experiment: Induction of apoptosis in human UACC-903 cells assessed as increase in caspase 3/7 activity by measuring necrotic cells at 10 uM after 24 hrs by 7-AAD staining-based fluorescence assay (reference value: 0.34%); assay type: functional; summary of the method: as §2
# [22] = tested on: UACC-903; experiment: Induction of apoptosis in human UACC-903 cells assessed as increase in caspase 3/7 activity by measuring late apoptotic cells at 5 uM after 24 hrs by 7-AAD staining-based fluorescence assay (reference value: 6.08%); assay type: functional; summary of the method: as §2
# [23] = tested on: UACC-903; experiment: Induction of apoptosis in human UACC-903 cells assessed as necrotic cells at 5 uM after 24 hrs by Annexin-V/7-AAD staining-based fluorescence assay (reference value: 0.17%); assay type: functional
# [24] = tested on: UACC-903; experiment: Antitumor activity against human UACC-903 cells xenografted in Harlan Sprague Dawley mouse assessed as reduction in tumor burden at 0.6 umole, ip administered 3 times a week measured on day 40 relative to vehicle-treated control; assay type: functional; set-up: scale not given: the % may be the effect or the level left
# Summary of the method: (§3)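 5×10^6 UACC 903 cells in 0.2 mL DMEM/10% FBS injected s.c. into both flanks of 4-6 week female athymic nude mice. From day 6, randomised groups (5 mice, 2 tumours each) received i.p. DMSO or 0.6 µmole in DMSO (100 µL) three times weekly. Caliper tumour volume and body weight taken thrice weekly to day 40; mean ± SEM.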
# [25] = tested on: NHDF; experiment: Cytotoxicity against human NHDF cells assessed as reduction in cell viability at 5 uM after 48 hrs by MTT assay; assay type: cell-based
# Summary of the method: (§4)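 nHDF normal fibroblasts grown in serum-free fibroblast basal medium with growth kit and pen/strep/amphotericin B. Treated 48 h at set concentrations, with viability read by MTT assay.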
# [26] = tested on: UACC-903; experiment: Induction of apoptosis in human UACC-903 cells assessed as increase in caspase 3/7 activity by measuring early apoptotic cells at 10 uM after 24 hrs by 7-AAD staining-based fluorescence assay (reference value: 16.08%); assay type: functional; summary of the method: as §2
# [27] = tested on: UACC-903; experiment: Induction of apoptosis in human UACC-903 cells assessed as necrotic cells at 10 uM after 24 hrs by Annexin-V/7-AAD staining-based fluorescence assay (reference value: 0.17%); assay type: functional
# [28] = tested on: UACC-903; experiment: Induction of apoptosis in human UACC-903 cells assessed as early apoptotic cells at 5 uM after 24 hrs by Annexin-V/7-AAD staining-based fluorescence assay (reference value: 13.15%); assay type: functional
# [29] = tested on: UACC-903; experiment: Induction of apoptosis in human UACC-903 cells assessed as increase in caspase 3/7 activity by measuring viable cells at 10 uM after 24 hrs by 7-AAD staining-based fluorescence assay (reference value: 77.50%); assay type: functional; summary of the method: as §2
# [30] = tested on: UACC-903; experiment: Induction of apoptosis in human UACC-903 cells assessed as viable cells at 10 uM after 24 hrs by Annexin-V/7-AAD staining-based fluorescence assay (reference value: 83.90%); assay type: functional; settings: UACC-903, 24 h, read-out: Activity
# [31] = tested on: UACC-903; experiment: Induction of apoptosis in human UACC-903 cells assessed as early apoptotic cells at 10 uM after 24 hrs by Annexin-V/7-AAD staining-based fluorescence assay (reference value: 13.15%); assay type: functional
# [32] = tested on: UACC-903; experiment: Induction of apoptosis in human UACC-903 cells assessed as increase in caspase 3/7 activity by measuring viable cells at 5 uM after 24 hrs by 7-AAD staining-based fluorescence assay (reference value: 77.50%); assay type: functional; summary of the method: as §2
# [33] = tested on: Mus musculus; experiment: Toxicity in Harlan Sprague Dawley mouse xenografted with human UACC-903 cells assessed as body weight loss at 0.6 umole, ip administered 3 times a week measured during compound dosing relative to control; assay type: organism-based; settings: in vivo; summary of the method: as §3
# [34] = biological target: DNA topoisomerase 2-alpha (Homo sapiens) (UniProt P11388); experiment: Inhibition of human DNA topoisomerase 2alpha assessed as decrease in relaxation of supercoiled pBR322 DNA at 0.5 to 5 uM after 1 hr by ethidium bromide staining-based agarose gel electrophoresis
# Summary of the method: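 Kit-based relaxation assay: supercoiled plasmid DNA with 4 units of human Topo-IIα in assay buffer plus test agent or DMSO at 37 °C (1 h in legend, 30 min in methods). Stopped with 10% SDS, then proteinase K 15 min at 37 °C. Run on 1% agarose 1-2 h, ethidium bromide 2 h, destain 15 min in TAE, UV imaging.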
# [35] = tested on: NHDF; experiment: Cytotoxicity against human NHDF cells assessed as reduction in cell viability at 2.5 uM after 48 hrs by MTT assay; assay type: cell-based; summary of the method: as §4
# [36] = tested on: UACC-903; experiment: Induction of apoptosis in human UACC-903 cells assessed as late apoptotic cells at 5 uM after 24 hrs by Annexin-V/7-AAD staining-based fluorescence assay (reference value: 2.78%); assay type: functional
# [37] = tested on: CHL-1; experiment: Potency index, ratio of PLX-4032 IC50 to test compound IC50 for human CHL-1 cells harboring wild type BRAF after 72 hrs; assay type: functional
# Chain of Mitogen-activated protein kinase; ERK1/ERK2 (Homo sapiens) (P27361 whole entry, looked up): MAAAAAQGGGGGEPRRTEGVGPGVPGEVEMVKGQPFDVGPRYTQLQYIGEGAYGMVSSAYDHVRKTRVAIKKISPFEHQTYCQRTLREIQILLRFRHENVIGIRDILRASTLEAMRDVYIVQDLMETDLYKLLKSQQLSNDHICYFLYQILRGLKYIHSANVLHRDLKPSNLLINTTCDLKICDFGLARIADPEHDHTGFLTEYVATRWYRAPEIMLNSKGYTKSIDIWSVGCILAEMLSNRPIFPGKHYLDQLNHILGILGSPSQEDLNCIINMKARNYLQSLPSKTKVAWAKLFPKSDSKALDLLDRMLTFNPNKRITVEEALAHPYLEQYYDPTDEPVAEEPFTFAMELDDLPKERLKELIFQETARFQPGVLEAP
# Chain of Mitogen-activated protein kinase; ERK1/ERK2 (Homo sapiens) (P28482 whole entry, looked up): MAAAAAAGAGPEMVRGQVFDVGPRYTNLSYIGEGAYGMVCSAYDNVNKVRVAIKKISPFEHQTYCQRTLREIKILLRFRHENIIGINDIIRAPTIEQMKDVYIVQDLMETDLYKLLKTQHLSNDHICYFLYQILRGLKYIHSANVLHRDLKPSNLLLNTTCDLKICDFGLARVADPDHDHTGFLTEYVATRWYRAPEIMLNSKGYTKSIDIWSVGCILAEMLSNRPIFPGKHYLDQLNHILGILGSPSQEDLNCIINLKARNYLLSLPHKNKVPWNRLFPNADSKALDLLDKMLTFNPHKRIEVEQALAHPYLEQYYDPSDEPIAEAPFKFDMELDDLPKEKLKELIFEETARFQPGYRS
# Chain of DNA topoisomerase 2-alpha (Homo sapiens) (P11388 whole entry): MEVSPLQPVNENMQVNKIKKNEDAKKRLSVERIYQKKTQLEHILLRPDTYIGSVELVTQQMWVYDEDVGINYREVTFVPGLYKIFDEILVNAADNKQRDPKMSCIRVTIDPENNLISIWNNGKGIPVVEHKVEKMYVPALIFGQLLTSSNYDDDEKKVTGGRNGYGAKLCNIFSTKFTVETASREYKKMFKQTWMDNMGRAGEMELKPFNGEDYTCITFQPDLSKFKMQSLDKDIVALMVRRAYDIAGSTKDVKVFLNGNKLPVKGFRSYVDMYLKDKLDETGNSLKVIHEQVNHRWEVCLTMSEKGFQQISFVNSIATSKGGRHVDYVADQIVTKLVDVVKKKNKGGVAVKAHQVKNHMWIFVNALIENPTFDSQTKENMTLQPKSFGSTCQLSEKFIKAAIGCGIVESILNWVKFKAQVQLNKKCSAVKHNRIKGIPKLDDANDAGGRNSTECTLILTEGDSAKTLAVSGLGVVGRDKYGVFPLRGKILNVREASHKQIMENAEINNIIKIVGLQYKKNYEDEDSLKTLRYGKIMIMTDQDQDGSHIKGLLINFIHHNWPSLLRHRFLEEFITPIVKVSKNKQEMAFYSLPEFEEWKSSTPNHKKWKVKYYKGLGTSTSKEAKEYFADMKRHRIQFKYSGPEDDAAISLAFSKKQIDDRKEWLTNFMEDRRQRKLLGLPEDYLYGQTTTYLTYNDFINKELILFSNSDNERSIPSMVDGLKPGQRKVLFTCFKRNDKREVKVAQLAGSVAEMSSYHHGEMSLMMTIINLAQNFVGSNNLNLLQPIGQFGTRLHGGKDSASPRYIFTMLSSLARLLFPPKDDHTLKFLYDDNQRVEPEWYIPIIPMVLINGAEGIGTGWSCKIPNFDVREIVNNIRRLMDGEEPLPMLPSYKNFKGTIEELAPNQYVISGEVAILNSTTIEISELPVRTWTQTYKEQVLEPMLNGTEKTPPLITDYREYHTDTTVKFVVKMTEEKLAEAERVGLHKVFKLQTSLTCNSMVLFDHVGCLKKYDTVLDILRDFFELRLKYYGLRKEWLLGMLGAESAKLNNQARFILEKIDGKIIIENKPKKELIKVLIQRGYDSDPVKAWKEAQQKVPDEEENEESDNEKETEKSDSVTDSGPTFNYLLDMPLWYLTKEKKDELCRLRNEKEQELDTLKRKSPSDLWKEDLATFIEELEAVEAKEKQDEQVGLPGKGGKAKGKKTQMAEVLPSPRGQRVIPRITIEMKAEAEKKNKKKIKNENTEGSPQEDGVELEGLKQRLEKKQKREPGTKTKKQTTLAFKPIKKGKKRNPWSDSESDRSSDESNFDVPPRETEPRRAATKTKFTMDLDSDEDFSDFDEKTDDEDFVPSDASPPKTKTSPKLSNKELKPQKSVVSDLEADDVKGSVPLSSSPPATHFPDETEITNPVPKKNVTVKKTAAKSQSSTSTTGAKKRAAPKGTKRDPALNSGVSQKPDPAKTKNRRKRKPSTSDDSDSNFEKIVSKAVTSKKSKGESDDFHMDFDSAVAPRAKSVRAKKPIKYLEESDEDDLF
# Chain of RAC-alpha serine/threonine-protein kinase (Homo sapiens) (P31749 whole entry): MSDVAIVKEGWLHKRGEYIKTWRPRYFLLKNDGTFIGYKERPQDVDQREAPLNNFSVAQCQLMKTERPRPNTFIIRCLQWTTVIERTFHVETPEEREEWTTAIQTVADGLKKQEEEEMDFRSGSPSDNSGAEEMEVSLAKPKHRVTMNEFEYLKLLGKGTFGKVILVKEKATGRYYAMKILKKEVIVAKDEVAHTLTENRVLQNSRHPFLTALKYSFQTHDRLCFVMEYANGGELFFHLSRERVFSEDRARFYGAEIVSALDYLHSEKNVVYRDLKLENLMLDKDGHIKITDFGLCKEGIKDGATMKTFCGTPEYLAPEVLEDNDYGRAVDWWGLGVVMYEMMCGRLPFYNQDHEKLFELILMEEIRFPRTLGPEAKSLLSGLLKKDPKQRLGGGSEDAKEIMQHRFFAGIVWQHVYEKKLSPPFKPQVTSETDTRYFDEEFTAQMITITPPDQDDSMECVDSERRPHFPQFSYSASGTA
structure (smiles),measurement,setting,value
CCCS(=O)(=O)Nc1ccc(F)c(C(=O)c2c[nH]c3ncc(-c4ccc(Cl)cc4)cc23)c1F [VEMURAFENIB],IC50,[1],12.7 µM
same,IC50,[2],> 50 µM
same,IC50,[3],2.05 µM
same,IC50,[4],> 50 µM
same,IC50,[5],20 µM
same,IC50,[6],12.3 µM
same,IC50,[7],2.7 µM
same,IC50,[8],> 50 µM
same,IC50,[9],0.5 µM
same,IC50,[10],7.6 µM
same,IC50,[11],> 50 µM
same,IC50,[12],2 µM
O=C1c2cccc3cccc(c23)C(=O)N1CCCCCCN=C=[Se],viability at 5 µM,[13],83.2%
same,Activity,[14],0.08%
same,IC50,[1],0.8 µM
same,IC50,[2],11.8 µM
same,inhibition,[15],inactive
same,IC50,[3],2.7 µM
same,Activity,[16],41.76%
same,inhibition,[17],Active
same,IC50,[4],13.7 µM
same,Activity,[18],15.52%
same,Activity,[19],20.72%
same,inhibition,[20],Dose-dependent effect
same,Activity,[21],0.8%
same,Activity,[22],9.86%
same,IC50,[5],1.5 µM
same,IC50,[6],2.5 µM
same,Activity,[23],0.84%
same,Activity,[24],69%
same,Activity,[25],> 70%
same,Activity,[26],3%
same,Activity,[27],0.35%
same,Activity,[28],11.47%
same,Activity,[29],54.44%
same,IC50,[7],1.7 µM
same,viability at 10 µM,[30],49.1%
same,IC50,[8],13.4 µM
same,Activity,[31],35%
same,Activity,[32],69.34%
same,Activity,[33],Non-Toxic
same,inhibition,[34],Active
same,IC50,[9],4.4 µM
same,Activity,[35],> 70%
same,Activity,[36],4.52%
same,Ratio IC50,[37],15
same,IC50,[10],10.6 µM
same,IC50,[11],13.4 µM
same,IC50,[12],13.4 µM
O=C1c2cccc3cc([N+](=O)[O-])cc(c23)C(=O)N1CCN=C=[Se],IC50,[1],11 µM
same,IC50,[2],24.8 µM
same,IC50,[3],21 µM
same,IC50,[4],15.3 µM
same,IC50,[5],12.6 µM
same,IC50,[6],14.4 µM
same,IC50,[7],15.9 µM
same,IC50,[8],21.6 µM
same,IC50,[9],24 µM
same,IC50,[10],19.9 µM
same,IC50,[11],21.6 µM
same,IC50,[12],20.3 µM
